In ChEMBL document CHEMBL4330056, “Synthesis and Cytotoxic and Antiviral Profiling of Pyrrolo- and Furo-Fused 7-Deazapurine Ribonucleosides” (J Med Chem, 2018):
Calls of active or inactive are those of the source. No cut-off for these calls is given here.

Legend:
CCRF-CEM [1] = experiment: Induction of cell cycle arrest in human CCRF-CEM cells assessed as accumulation at subG1 phase at IC50 concentration after 24 hrs by propidium iodide-staining based flow cytometry (reference value: 3.45%); format: functional
CCRF-CEM [2] = experiment: Inhibition of RNA synthesis in human CCRF-CEM cells assessed as RNA synthesis level at IC50 concentration after 24 hrs by BrU incorporation assay (reference value: 49.89%); format: functional; parameters: scale not given: the % may be the effect or the level left
CCRF-CEM [3] = experiment: Inhibition of mitosis in human CCRF-CEM cells assessed Ser10 H3 phosphorylation positive cells at IC50 concentration after 24 hrs by flow cytometry relative to total cell population (reference value: 1.36%); format: functional; parameters: scale not given: the % may be the effect or the level left
CCRF-CEM [4] = experiment: Inhibition of DNA synthesis in human CCRF-CEM cells assessed as DNA synthesis level at 5 times IC50 concentration after 24 hrs by BrdU incorporation assay (reference value: 43.39%); format: functional; parameters: scale not given: the % may be the effect or the level left
CCRF-CEM [5] = experiment: Induction of cell cycle arrest in human CCRF-CEM cells assessed as accumulation at S phase at IC50 concentration after 24 hrs by propidium iodide-staining based flow cytometry (reference value: 41.08%); format: functional
HeLa S3 = experiment: Antiproliferative activity against human HeLaS3 cells after 72 hrs by XTT assay; format: functional, cell-based; conditions: HeLa S3, 72 h
MRC5 = experiment: Antiproliferative activity against human MRC5 cells after 3 days by MTS assay; conditions: MRC5, 72 h
[6] = Antiproliferative activity against human K562-TAX cells after 3 days by MTS assay; format: functional, cell-based; conditions: 72 h
CCRF-CEM [7] = experiment: Inhibition of mitosis in human CCRF-CEM cells assessed Ser10 H3 phosphorylation positive cells at 5 times IC50 concentration after 24 hrs by flow cytometry relative to total cell population (reference value: 1.36%); format: functional; parameters: scale not given: the % may be the effect or the level left
U2OS = experiment: Antiproliferative activity against human U2OS cells after 3 days by MTS assay; format: functional, cell-based; conditions: 72 h
BJ = experiment: Antiproliferative activity against human BJ cells after 3 days by MTS assay; conditions: 72 h
HCT-116 [8] = experiment: Antiproliferative activity against p53 gene knocked out human HCT116 cells after 3 days by MTS assay; format: functional, cell-based; conditions: HCT-116, 72 h
HCT-116 [9] = experiment: Antiproliferative activity against human HCT116 cells after 3 days by MTS assay; format: functional, cell-based; conditions: HCT-116, 72 h
CCRF-CEM [10] = experiment: Induction of cell cycle arrest in human CCRF-CEM cells assessed as accumulation at G0/G1 phase at 5 times IC50 concentration after 24 hrs by propidium iodide-staining based flow cytometry (reference value: 39.70%); format: functional
CCRF-CEM [11] = experiment: Inhibition of DNA synthesis in human CCRF-CEM cells assessed as DNA synthesis level at IC50 concentration after 24 hrs by BrdU incorporation assay (reference value: 43.39%); format: functional; parameters: scale not given: the % may be the effect or the level left
CCRF-CEM [12] = experiment: Induction of cell cycle arrest in human CCRF-CEM cells assessed as accumulation at G2/M phase at 5 times IC50 concentration after 24 hrs by propidium iodide-staining based flow cytometry (reference value: 19.22%); format: functional
A549 = experiment: Antiproliferative activity against human A549 cells after 3 days by MTS assay; format: functional, cell-based; conditions: A549, 72 h
CCRF-CEM [13] = experiment: Inhibition of RNA synthesis in human CCRF-CEM cells assessed as RNA synthesis level at 5 times IC50 concentration after 24 hrs by BrU incorporation assay (reference value: 49.89%); format: functional; parameters: scale not given: the % may be the effect or the level left
CCRF-CEM [14] = experiment: Induction of cell cycle arrest in human CCRF-CEM cells assessed as accumulation at subG1 phase at 5 times IC50 concentration after 24 hrs by propidium iodide-staining based flow cytometry (reference value: 3.45%); format: functional
[15] = Antiproliferative activity against human CEM-DNR-bulk cells after 3 days by MTS assay; conditions: 72 h
CCRF-CEM [16] = experiment: Induction of cell cycle arrest in human CCRF-CEM cells assessed as accumulation at S phase at 5 times IC50 concentration after 24 hrs by propidium iodide-staining based flow cytometry (reference value: 41.08%); format: functional
CCRF-CEM [17] = experiment: Induction of cell cycle arrest in human CCRF-CEM cells assessed as accumulation at G0/G1 phase at IC50 concentration after 24 hrs by propidium iodide-staining based flow cytometry (reference value: 39.70%); format: functional
CCRF-CEM [18] = experiment: Induction of cell cycle arrest in human CCRF-CEM cells assessed as accumulation at G2/M phase at IC50 concentration after 24 hrs by propidium iodide-staining based flow cytometry (reference value: 19.22%); format: functional
Influenza A virus = experiment: Antiviral activity against Influenza A virus (A/Mexico/4108/2009(H1N1)) infected in MDCK cells assessed as inhibited virus-induced cytopathic effect incubated for 2 days by XTT assay; format: functional, organism-based
Human orthopneumovirus = experiment: Antiviral activity against Human respiratory syncytial virus A2 infected in Hep2 cells assessed as reduction in virus-induced cytopathic effect incubated for 4 days by CellTiter-Glo viability reagent based assay; format: functional, organism-based
dengue virus type 2 = experiment: Antiviral activity against Dengue virus 2 Thailand/16681/84 infected in African green monkey Vero cells assessed as inhibition of virus replication incubated for 3 days by fluorescence microscopy; format: functional, organism-based
Adenosine kinase [19] = molecular target: T1, Adenosine kinase (Homo sapiens, UniProt P55263); experiment: Inhibition of recombinant human ADK using [3H]-adenosine as substrate after 20 mins by TLC scanner-based analysis relative to control
In short: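 ADK inhibition: 50 μM adenosine substrate with 10 μM test compound and 97 ng enzyme, 20 min at 37 °C.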

Coxsackievirus B3 = experiment: Antiviral activity against Human coxsackie B3 Nancy infected in human HeLa cells assessed as inhibited virus-induced cytopathic effect incubated for 2 days by XTT assay; format: functional, organism-based
HepG2 = experiment: Antiproliferative activity against human HepG2 cells after 72 hrs by XTT assay; format: functional, cell-based; conditions: HepG2, 72 h
CCRF-CEM [20] = experiment: Antiproliferative activity against human CCRF-CEM cells after 3 days by MTS assay; format: functional, cell-based; conditions: 72 h
K562 = experiment: Antiproliferative activity against human K562 cells after 3 days by MTS assay; format: functional, cell-based; conditions: K562, 72 h
[21] = Cytotoxicity against human Hep2 cells assessed as reduction in cell viability after 3 days by CellTiter-Glo assay; format: cell-based; conditions: HEp-2 cells
Human alphaherpesvirus 1 = experiment: Antiviral activity against human herpesvirus 1 HF infected in African green monkey Vero cells assessed as inhibited virus-induced cytopathic effect incubated for 3 days by XTT assay; format: functional, organism-based
Hepatitis C virus [22] = experiment: Antiviral activity against Hepatitis C virus genotype 2a infected in human Huh-luc replicon cells after 3 days by luciferase assay; format: functional, organism-based, Hepacivirus hominis; conditions: subtype 2a, 72 h
Adenosine kinase [23] = molecular target: T1, Adenosine kinase; experiment: Substrate activity at recombinant human ADK assessed as compound phosphorylation at 50 uM after 20 mins in presence of [3H]-adenosine by UPLC; format: ADME
HL-60 = experiment: Antiproliferative activity against human HL60 cells after 72 hrs by XTT assay; format: functional, cell-based; conditions: HL-60, 72 h
Hepatitis C virus [24] = experiment: Antiviral activity against Hepatitis C virus genotype 1b infected in human Huh-luc replicon cells after 3 days by luciferase assay; format: functional, organism-based, Hepacivirus hominis; conditions: subtype 1b, 72 h

T1 sequence (P55263 whole entry): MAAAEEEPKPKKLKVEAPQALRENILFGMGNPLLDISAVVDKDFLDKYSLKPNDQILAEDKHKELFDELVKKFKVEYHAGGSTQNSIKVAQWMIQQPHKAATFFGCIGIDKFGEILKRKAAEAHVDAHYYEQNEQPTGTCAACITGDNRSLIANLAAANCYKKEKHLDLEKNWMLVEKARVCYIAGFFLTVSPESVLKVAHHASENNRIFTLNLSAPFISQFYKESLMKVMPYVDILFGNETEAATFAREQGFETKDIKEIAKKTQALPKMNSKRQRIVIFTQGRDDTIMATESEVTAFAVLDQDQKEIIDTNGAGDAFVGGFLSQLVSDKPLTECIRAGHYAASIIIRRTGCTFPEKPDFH

SMILES	IC50 (HeLa S3)	IC50 (MRC5)	IC50 [6]	IC50 (U2OS)	IC50 (BJ)	IC50 (HCT-116 [8])	IC50 (HCT-116 [9])	IC50 (A549)	IC50 [15]	Activity (Influenza A virus)	Activity (Human orthopneumovirus)	Activity (dengue virus type 2)	IC50 (Adenosine kinase [19])	Activity (Coxsackievirus B3)	IC50 (HepG2)	IC50 (CCRF-CEM [20])	IC50 (K562)	CC50 at 72 h [21]	Activity (Human alphaherpesvirus 1)	EC50 (Hepatitis C virus [22])	also measured
Nc1ncnc2c1c(-c1cccs1)cn2[C@@H]1O[C@H](CO)[C@@H](O)[C@H]1O	0.02 µM	> 50 µM	0.04 µM	0.51 µM	> 50 µM	0.02 µM	0.02 µM	13.1 µM	0.06 µM	–	–	–	–	–	–	–	–	–	–	–	Activity (CCRF-CEM [1]): 29.83%; Activity (CCRF-CEM [2]): 0.91%; Activity (CCRF-CEM [3]): 2.09%; Activity (CCRF-CEM [4]): 10.76%; Activity (CCRF-CEM [5]): 62.28%; Activity (CCRF-CEM [7]): 0.94%; Activity (CCRF-CEM [10]): 32.31%; Activity (CCRF-CEM [11]): 3.59%; Activity (CCRF-CEM [12]): 28.98%; Activity (CCRF-CEM [13]): 57.09%; Activity (CCRF-CEM [14]): 58.53%; Activity (CCRF-CEM [16]): 38.71%; Activity (CCRF-CEM [17]): 20.49%; Activity (CCRF-CEM [18]): 17.23%
CN(C)c1ncnc2c1c1c(ccn1C)n2[C@@H]1O[C@H](CO)[C@@H](O)[C@H]1O	> 50 µM	> 50 µM	> 50 µM	> 50 µM	> 50 µM	> 50 µM	> 50 µM	> 50 µM	> 50 µM	inactive	inactive	inactive	> 10 µM	inactive	> 50 µM	> 50 µM	> 50 µM	> 44.4 µM	inactive	> 44.4 µM	Activity (Adenosine kinase [23]): 0%; IC50 (HL-60): > 50 µM; EC50 (Hepatitis C virus [24]): > 44.4 µM
CN(C)c1ncnc2c1c1occc1n2[C@@H]1O[C@H](CO)[C@@H](O)[C@H]1O	> 50 µM	> 50 µM	> 50 µM	> 50 µM	> 50 µM	> 50 µM	> 50 µM	> 50 µM	> 50 µM	inactive	inactive	inactive	> 10 µM	inactive	> 50 µM	> 50 µM	> 50 µM	> 44.4 µM	inactive	> 44.4 µM	Activity (Adenosine kinase [23]): 7%; IC50 (HL-60): > 50 µM; EC50 (Hepatitis C virus [24]): > 44.4 µM
OC[C@H]1O[C@@H](n2c3ccoc3c3c(-c4ccoc4)ncnc32)[C@H](O)[C@@H]1O	13.1 µM	> 50 µM	9.78 µM	0.64 µM	0.52 µM	10.7 µM	12.1 µM	> 50 µM	> 50 µM	inactive	inactive	inactive	> 10 µM	inactive	6.71 µM	0.21 µM	0.42 µM	> 44.4 µM	inactive	> 44.4 µM	Activity (Adenosine kinase [23]): 38%; IC50 (HL-60): 1.92 µM; EC50 (Hepatitis C virus [24]): 0.78 µM
Cn1ccc2c1c1c(-c3ccoc3)ncnc1n2[C@@H]1O[C@H](CO)[C@@H](O)[C@H]1O	> 50 µM	> 50 µM	> 50 µM	2.41 µM	> 50 µM	9 µM	8.16 µM	> 50 µM	> 50 µM	inactive	inactive	inactive	> 10 µM	inactive	> 50 µM	> 50 µM	0.94 µM	> 44.4 µM	inactive	3.45 µM	Activity (Adenosine kinase [23]): 9%; IC50 (HL-60): > 50 µM; EC50 (Hepatitis C virus [24]): 20.2 µM
COc1ncnc2c1c1ccn(C)c1n2[C@@H]1O[C@H](CO)[C@@H](O)[C@H]1O	> 50 µM	> 50 µM	> 50 µM	> 50 µM	> 50 µM	> 50 µM	> 50 µM	> 50 µM	> 50 µM	inactive	inactive	inactive	> 10 µM	inactive	> 50 µM	> 50 µM	> 50 µM	> 44.4 µM	inactive	> 44.4 µM	Activity (Adenosine kinase [23]): 0%; IC50 (HL-60): > 50 µM; EC50 (Hepatitis C virus [24]): > 44.4 µM
